Calls of active or inactive are those of the source. No cut-off for these calls is given here.
Experiments:
[1] = Acute toxicity in rat assessed as survival up to 0.5 mmol/kg after 24 hrs; type: organism-based; details: in vivo, read-out: Activity
Procedure, shortened: (§1)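 Rats were split into 5 groups of 6–8 animals each and injected with graded doses of 0.1–0.5 mmol/kg body weight. Animals were then scored for survival and examined macroscopically and at autopsy.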

Rattus norvegicus [2] = assay: In vivo antiinflammatory activity in Fisher 344 rat assessed as inhibition of carrageenan-induced paw edema at 0.01 mmol/kg, ip administered simultaneously with carrageenan measured after 3.5 hrs; type: functional; details: Fisher 344, ip
Procedure, shortened: (§2)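 Rats of both sexes (pregnant females excluded), bred in-house and fasted during the experiment; 6–15 per group, run twice. Test agents were suspended in water with a few drops of Tween 80 and given ip at the time of carrageenin injection. Rats were killed 3.5 h later. Injected minus uninjected paw weight gave % edema inhibition versus water-treated controls.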

[3] = Antioxidant activity assessed as reduction of DPPH activity at 0.1 mM after 60 mins; type: functional; parameters: scale not given: the % may be the effect or the level left
Procedure, shortened: (§3)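 DPPH at 0.05 mM final in absolute ethanol was mixed with test compounds in ethanol at 0.1 or 0.5 mM final, with ethanol as the control. After 20 and 60 min at room temperature, absorbance was read at 517 nm. At least triplicate.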

Rattus norvegicus [4] = assay: Acute toxicity in rat assessed as mortality up to 0.5 mmol/kg after 24 hrs by autopsy; type: organism-based; details: in vivo; procedure, shortened: as §1
[5] = Antioxidant activity assessed as reduction of DPPH activity at 0.5 mM after 20 mins; type: functional; parameters: scale not given: the % may be the effect or the level left; procedure, shortened: as §3
[6] = Antioxidant activity assessed as reduction of DPPH activity at 0.1 mM after 20 mins; type: functional; parameters: scale not given: the % may be the effect or the level left; procedure, shortened: as §3
[7] = Antioxidant activity against hydroxyl radical assessed as inhibition of formaldehyde production at 0.1 mM after 30 mins relative to DMSO; type: functional; parameters: scale not given: the % may be the effect or the level left
Procedure, shortened: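 Hydroxyl radicals were generated with Fe3+, DMSO 33 mM and ascorbic acid 10 mM in 50 mM phosphate buffer, pH 7.4, with test compound at 0.1 mM final. Mixtures were incubated 30 min at 37 °C, stopped with CCl3COOH (17% w/v), and formaldehyde was read spectrophotometrically at 412. At least triplicate.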

Glycine max = assay: Inhibition of soybean lipoxygenase assessed as conversion of sodium linoleate to 13-hydroperoxylinoleic acid at 0.1 mM
Procedure, shortened: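 Soybean lipoxygenase (enzyme solution 1/9 × 10^-4 w/v in saline) was incubated at room temperature with sodium linoleate 0.1 mM and test compounds in ethanol. Conversion to 13-hydroperoxylinoleic acid was followed at 234 nm and compared with a standard inhibitor. At least triplicate.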

[8] = Antioxidant activity assessed as reduction of DPPH activity at 0.5 mM after 60 mins; type: functional; parameters: scale not given: the % may be the effect or the level left; procedure, shortened: as §3
Rattus norvegicus [9] = assay: Acute toxicity in rat assessed as mortality up to 0.5 mmol/kg after 24 hrs by macroscopic analysis; type: organism-based; details: in vivo; procedure, shortened: as §1
Rattus norvegicus [10] = assay: Antiinflammatory activity in Fisher 344 rat assessed as inhibition of carrageenan-induced paw edema at 0.01 mmol/kg, ip administered simultaneously with carrageenan measured after 3.5 hrs; type: functional; details: Fisher 344, ip; procedure, shortened: as §2
Rattus norvegicus [11] = assay: Antiinflammatory activity in Fisher 344 rat assessed as inhibition of carrageenan-induced paw edema at 0.001 mmol/kg, ip administered simultaneously with carrageenan measured after 3.5 hrs; type: functional; details: Fisher 344, ip

SMILES	survival at 24 h [1] [%]	inhibition in vivo at 10 µmol/kg (Rattus norvegicus [2]) [%]	Activity [3] [%]	Activity (Rattus norvegicus [4])	Activity [5]	Activity [6] [%]	Activity [7]	inhibition (Glycine max)	Activity [8]	Activity (Rattus norvegicus [9])	inhibition in vivo at 10 µmol/kg (Rattus norvegicus [10]) [%]	inhibition in vivo at 1 µmol/kg (Rattus norvegicus [11]) [%]
NCCCCCCCCNC(=O)c1c(O)c2ccccc2oc1=O	80	48	8	Non-toxic	9%	17	inactive	inactive	19%	Non-toxic		
COc1ccc2c(c1)c(CC(=O)O)c(C)n2C(=O)c1ccc(Cl)cc1 [INDOMETHACIN]		47										
O=C(O)CCCCC1CCSS1 (stereo not drawn) [LIPOIC ACID, ALPHA]		29.6	27		5%	20	38.6%	29.1%	7%			
Cc1ccc2oc(=O)c(C(=O)NCCCCCCCCNC(=O)CCCCC3CCSS3)c(O)c2c1 (stereo not given)	80		65	Non-toxic	89%	69	100%	8.3%	87%	Non-toxic	73	60
CC(Cc1ccc(O)c(O)c1)C(C)Cc1ccc(O)c(O)c1 (stereo not given)			83		97%			84%	98%			
Cc1ccc2oc(=O)c(C(=O)NCCN)c(O)c2c1	80	59	59	Non-toxic	70%	48	100%	14%	65%	Non-toxic		
CCOC(=O)c1c(O)oc2ccccc2c1=O	80	63	27	Non-toxic	20%	15	91%	93%	13%	Non-toxic		
O=C(CCCCC1CCSS1)NCCCCCCCCNC(=O)c1c(O)c2ccccc2oc1=O (stereo not given)	80	43	21	Non-toxic	32%	21	inactive	33%	25%	Non-toxic		
Nc1ccccc1NC(=O)c1c(O)c2ccccc2oc1=O	80	57	93	Non-toxic	85%	90	inactive	23%	83%	Non-toxic		
NCCCCCCNC(=O)c1c(O)oc2ccccc2c1=O	80	49	3	Non-toxic	5%	3	100%	52%	5%	Non-toxic		
NCCNC(=O)c1c(O)c2ccccc2oc1=O	80	59	25	Non-toxic	inactive	42	91%	100%	inactive	Non-toxic		
CCOC(=O)c1c(O)c2cc(C)ccc2oc1=O	80	41	8	Non-toxic	20%	18	81%	93%	33%	Non-toxic		
Cc1ccc2oc(=O)c(C(=O)Nc3ccccc3N)c(O)c2c1	80	60	65	Non-toxic	70%	74	100%	22%	78%	Non-toxic		
O=C(CCCCC1CCSS1)NCCCCCCNC(=O)c1c(O)c2ccccc2oc1=O (stereo not given)	80		18	Non-toxic	23%	15	96%	18%	12%	Non-toxic	72	61
Cc1c(C)c2c(c(C)c1O)CCC(C)(C(=O)O)O2 (stereo not given)							88.2%					
Cc1ccc2oc(=O)c(C(=O)NCCCCCCCCN)c(O)c2c1	80	59	68	Non-toxic	72%	58	100%	30%	78%	Non-toxic		

— ChEMBL document CHEMBL1152900, “Synthesis and evaluation of the antioxidant and anti-inflammatory activity of novel coumarin-3-aminoamides and their alpha-lipoic acid adducts” (Eur J Med Chem, 2009)
